Measurements taken from PubChem BioAssay AID488858 (Broad Institute, 2010).
Inconclusive results are not listed. Calls of active or inactive are those of the source.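 Rule for the calls: active = compounds raising caspase signal whose fitted AC50 is at most tenfold their top valid tested dose; inconclusive = flat fit at 30 to 70% activation, or poor fit; inactive = the rest.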

Experiments:
[1] = caspase induction in A1-dependent fibroblasts – cell-based, MEF A1-2A-BIM, luminescence, dry powder, set 3, A1 (BCL2A1) inhibitor project, dose response (AID 488858); settings: MEF A1-2A-BIM cells, caspase-3/7 luminescence; at 150 µM (top of the series)
How it was run: (§1)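 Material: Mouse embryonic fibroblasts co-expressing A1-2A-BIM, survival dependent on A1 | Quantity: 2500 cells per well | Buffer or medium: RPMI medium with 10% FBS | Doses: Dry-powder compounds pinned as a dose series | Incubation: 3 h compound at 37 °C, 1 h reagent at RT | Detection: Caspase-3/7 DEVD luminescence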

[2] = tested on: MEF A1-2A-BIM cells, caspase-3/7 luminescence; experiment: as above
How it was run: as §1

SMILES	caspase activation [1]	AC50 [2] [µM]
CC(=O)OC(C)(C)/C=C/C(=O)[C@](C)(O)C1[C@H](O)C[C@@]2(C)C3CC=C4C(C[C@H](O)C(=O)C4(C)C)[C@]3(C)C(=O)C[C@]12C (some centres undefined)	1.66% (inactive)	–
CC(C)(C)n1nc(-c2ccc(Cl)cc2)c2c(N)ncnc21	–	6.5
Cn1c(=NC(=O)CCl)sc2ccccc21	–	4
O=C(Oc1cccc(/C=N/Nc2nc(Nc3ccccc3)nc(N3CCOCC3)n2)c1)c1ccco1	–	4.23
C=C1[C@@H](C)[C@H]2[C@H](Cc3ccccc3)NC(=O)[C@]23[C@H](OC(C)=O)/C=C/[C@](C)(O)C(=O)[C@@H](C)C/C=C/[C@H]3[C@@H]1O	–	1.2
CCSc1nnc(NC(=O)c2nc(S(=O)(=O)Cc3ccc(F)cc3)ncc2Cl)s1	–	14.4
COc1ccc(N(C(=O)CCl)C(C(=O)NCCc2ccccc2)c2cccs2)cc1Cl (centres undefined)	–	0.236
Nc1nc(F)nc2c1ncn2[C@@H]1O[C@H](CO)[C@@H](O)[C@H]1O	–	2.87
CCc1nnc(NC(=O)c2nc(S(=O)(=O)Cc3ccccc3)ncc2Cl)s1	–	15.6
O=C(CCl)N=c1sccn1Cc1ccccc1Cl	–	1.06
Cc1cc(C(=O)CCl)c(C)n1CCc1ccc(Cl)cc1	–	6.06
COc1cc(/C=C(/C#N)c2nc3ccccc3[nH]2)ccc1OCC(=O)Nc1ccccc1C(C)C	0.201% (inactive)	–
C/C1=C/C(=O)O[C@@H]2C[C@@H](CC[C@H](C)/C=C\CC1)O[C@@](O)(C1CSC(=O)N1)C2 (some centres undefined)	–	0.37
Cc1cccc(NC(=O)/C(C#N)=C/c2cn(CC(=O)NCc3ccco3)c3ccccc23)c1	–	5.6
Cc1cccc(CS(=O)(=O)c2ncc(Cl)c(C(=O)Nc3nnc(C(C)C)s3)n2)c1	–	12.6
Cc1c(CCOC(=O)c2ccc(N3CCOCC3)c([N+](=O)[O-])c2)sc[n+]1CC#N	–	10.7
Cc1c(C=O)c(C=O)c(C)n1Cc1ccccc1	–	6.27
COc1cc(CN2CCN(c3cc(C)ccc3C)CC2)ccc1O	–	10.6
CCc1cc2c(=O)c(-c3cnn(-c4ccccc4)c3)c(C)oc2cc1OCC(=O)Nc1cccc(C)c1	–	5.41
CCOC(=O)CSC1=N/C(=C/c2ccc(-n3cncn3)cc2)C(=O)N1C(C)=O	–	9.77
C=C1[C@@H](C)[C@H]2[C@H](Cc3ccccc3)NC(=O)[C@]23OC(=O)/C=C\[C@H](O)CCC[C@@H](C)C/C=C/[C@H]3[C@@H]1O	–	2.72
Cc1ccc(Sc2c([N+](=O)[O-])c(=O)n(C)c3ccccc23)cc1	–	21
Cc1ccc(CS(=O)(=O)c2ncc(Cl)c(C(=O)Nc3nnc(C(C)C)s3)n2)cc1	–	12.3
CC(=O)N[C@H]1[C@H](O[C@H]2CC[C@@]3(C)C(CC[C@]4(C)C3CC=C3[C@@H]5CC(C)(C)CC[C@]5(C(=O)OC5OCC(O)C(O)C5O)C(O)C[C@]34C)C2(C)C)O[C@H](COC2OCC(O)C(OC3OCC(O)C(O)C3O)C2O)[C@@H](O[C@@H]2O[C@@H](C)[C@H](O)[C@@H](O)[C@H]2O[C@@H]2O[C@@H](C)[C@H](O)[C@@H](O)[C@H]2O)[C@@H]1O (some centres undefined)	–	9.71
